Measured values: PubChem BioAssay
Values without a mark were called inactive. Records with an inconclusive call do not appear. The source made the active and inactive calls.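 The calls were made as follows, unless noted: active = RAM network inhibition above 8.4% in each of two replicates, 3 SD over the compound average; inconclusive = above 8.4% inhibition in only one replicate; inactive = 8.4% inhibition or less in each replicate.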

Tests used:
[1] = S. cerevisiae growth inhibition in permissive medium (OD615), pilot counter-assay for S. cerevisiae lifespan shortening project, permissive growth control (AID 705;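 active = growth inhibition above 25% in both replicates, a cutoff set 3 SD above the mean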); conditions: OD615, 24 h, at 10 µM, hits give high values
Outline: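 System: Engineered DeaD yeast | Buffer or medium: SC raffinose/galactose permissive medium | Incubation: Cells pre-grown 4 h, then 24 h compound exposure, 30 °C humidified | Measured by: Absorbance (optical density) at 615 nm | Read-out: Reduction in yeast growth (OD615)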

[2] = S. cerevisiae growth inhibition in restrictive medium, OD615, pilot screen, restrictive growth control, yeast lifespan reduction project (AID 706;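 active = growth inhibition above a set limit, 3 SD over mean compound inhibition, in both replicates, cut at about 43% in these data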;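 also: modified DeaD lifespan yeast strain shifted to restrictive glucose medium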); conditions: OD615, 48 h, at 10 µM, hits give high values
Outline: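 Material: modified S. cerevisiae; Medium: glucose-based CSMM-D restrictive medium; Compound dosing: one concentration, 10 µM final, 0.25% DMSO; Incubation: 48 h compound exposure at 30 °C; Measured by: OD615.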

[3] = doxorubicin toxicity protection in MRP-1 cells – H69AR cells, CellTiter-Glo, duplicate, MRP-1 activator project, pilot screen (AID 807;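 active = viability increase at or above a cutoff of the median across tested compounds plus 3 SD, cut at about 8.5% in these data, passing the limit was not always enough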;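 also: compound pretreatment 18-22 h then 72 h combined with doxorubicin; 0% = doxorubicin alone and 100% = vehicle without doxorubicin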); conditions: H69AR viability with doxorubicin, CellTiter-Glo luminescence; at 10 µM; hits give high values
[4] = viability of HCT116 without oncogenic beta-catenin – human colon tumor cells, pilot screen (AID 823;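 active = cell viability at or below a set limit in both duplicate runs, the limit being the all-compound median minus 4 SD, cut at about 23% in these data, passing the limit was not always enough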;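 also: 0% = wells killed by 20 µM Hyamine and 100% = untreated DMSO cell wells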); conditions: HCT116 beta-catenin knockout viability, CellTiter-Glo, 60 h; at 10 µM; hits give low values
[5] = viability of PTEN-null HCT116 cells – cell-based, HCT116 clonal line, CellTiter-Glo, pilot screen (AID 824;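 active = viability at or below 27.92% in each of two runs, the all-compound median minus 4 SD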;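 also: 0% = 20 µM Hyamine control and 100% = vehicle cell control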); conditions: HCT116 PTEN-deleted viability, 60 h, at 10 µM, hits give low values
[6] = RAM pathway blockade in budding yeast – dse1pr::URA3 reporter, 5-FOA selection, pilot screen (AID 869;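 active = inhibition over a set limit, the all-compound mean plus 3 SD, in both replicate runs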;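 also: 0% = DMSO wells with no growth and 100% = 10 µM 1-NA-PP1 with full growth; RAM network block rescues cells from 5-FOA so hits raise OD615 growth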); conditions: S. cerevisiae dse1pr::URA3 5-FOA growth, OD615, 2 d; at 10 µM; hits give high values; strain carries analog-sensitive mutant Cbk1 kinase
[7] = RAM signaling pathway blockade in yeast – S. cerevisiae, Pdr1DBD-CYC8 efflux-inhibited sensitized strain, primary screen (AID 1298);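 also: 0% = DMSO untreated cells without growth and 100% = 10 µM 1-NA-PP1 full growth; higher means more yeast growth rescued from 5-FOA killing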; conditions: S. cerevisiae cbk1-as DSE1-URA3 strain, 5-FOA growth OD615, 2 d; at 50 µM; hits give high values

Row | SMILES | growth inhibition [1] [%] | growth inhibition [2] | viability increase [3] [%] | viability [4] | viability [5] | inhibition [6] [%] | RAM network inhibition [7] [%]
1 | CCn1c(SCC(=O)N2CCOCC2)nc(O)cc1=O | -6.62 | -12.7% | -0.84 | 105% | 103% | 2.59 | 1.54
2 | Cn1c(=O)c2cc(NCc3ccccc3)nnc2n(C)c1=O | -12.8 | -9.73% | -2.1 | 67.5% | 58.8% | 0.38 | -0.94
3 | CCOC(=O)N1CCN(C(=O)CSc2nnc(-c3cccs3)o2)CC1 | 0.955 | 3.94% | 0.87 | 104% | 108% | 0.595 | 1.07
4 | COc1cccc(C2c3c(oc4ccc(F)cc4c3=O)C(=O)N2CCCN2CCOCC2)c1 (centres undefined) | -9.58 | -6.59% | -1.59 | 105% | 105% | 1.25 | 4.33
5 | Cc1ccc(C)c(NC(=O)C2CC=CCC2C(=O)O)c1 (centres undefined) | 3.24 | 5.03% | -0.5 | 101% | 104% | 1.96 | 4.68
6 | CCOC(=O)C1C(C)N=C2SCC(=O)N2C1c1cccc(Br)c1 (centres undefined) | 9.43 | 51.2% (active) | -0.84 | 86.4% | 93.2% | 0.36 | 3.99
7 | CCc1cccc(C)c1NC(=O)CN1C(=O)c2ccccc2S1(=O)=O | -7.37 | 1.46% | -0.23 | 98.3% | 93.2% | 0.955 | 4.79
8 | O=C(O)CN1C(=O)C2C3C=CC(C3)C2C1=O (centres undefined) | -14.3 | -14.5% | 0.28 | 102% | 88% | 1.61 | 2.2
9 | O=C(NCc1ccco1)c1cc(S(=O)(=O)N2CCOCC2)ccc1Cl | -8.68 | -8.34% | -3.24 | 86.2% | 95.2% | 3.05 | 1.96
10 | Cn1c(=O)c2c(nc(CN3CCN(Cc4ccccc4)CC3)n2Cc2ccc(Cl)cc2)n(C)c1=O | -2.47 | -13.5% | -6.52 | 8.81% (active) | 10.3% (active) | 1.27 | 2.33
11 | COc1cc(C2C(C(=O)c3ccco3)=C(O)C(=O)N2Cc2cccnc2)cc(OC)c1OC (centres undefined) | 2.67 | -4.03% | -3.86 | 102% | 96.8% | 1.64 | 4.97
12 | COc1ccccc1CNC(=O)COC(=O)c1ccc(NC(N)=O)cc1 | -12.7 | -13.7% | -0.98 | 96.5% | 97.9% | 0.56 | 5.2
13 | CC(O)c1cccc(NC(=O)CCC(=O)O)c1 (centres undefined) | 0.85 | -3.43% | -2.35 | 98.9% | 95.4% | 1.97 | -1.13
14 | CSc1nnc2n(-c3ccc(C)cc3)c(=O)c3c4c(sc3n12)COC(C(C)C)C4 (centres undefined) | -18.2 | -3.12% | -4.07 | 37.3% | 31.6% | -0.285 | 7.91
15 | COC(=O)/C=C/S(=O)(=O)c1ccc(NC(C)=O)cc1 | -15.3 | 0.685% | -8.44 | 88.3% | 85.4% | 0.565 | 7.25
16 | CC(=O)Nn1cc2c(c1-c1ccccc1)c(=O)n(C)c(=O)n2C | -10 | -3.13% | 1.16 | 93% | 87.2% | 1.5 | 3.01
17 | CCOc1ccc(N(CC(=O)NCCCOC)S(C)(=O)=O)cc1 | 4.66 | 3.23% | -2.35 | 98.9% | 101% | 0.95 | 2.73
18 | CCSCCOC(=O)C1=C(C)NC(=O)NC1c1cccc(OC)c1OC (centres undefined) | -15 | -9.84% | -1.39 | 96.8% | 96.9% | 0.96 | 0.63
19 | CCC1CCCCN1Cc1ccc(OC)c(OC)c1 (centres undefined) | -7.04 | -8.04% | -2.09 | 87.8% | 96.9% | 2.01 | -1.61
20 | COc1ccc(N(CC(=O)NC2CCCCCCC2)S(=O)(=O)c2c(C)nn(C)c2C)cc1 | -20.7 | -13.6% | -2.87 | 89.2% | 87.5% | 1.31 | 0.05
21 | O=C(COc1ccccc1)NCc1nnc(SCC(=O)Nc2nccs2)n1-c1ccccc1 | -10.1 | -4.89% | -1.46 | 101% | 101% | 2.13 | 4.48
22 | COc1ccc(OC)c2sc(NC(=O)C3COc4ccccc4O3)nc12 (centres undefined) | -19.7 | -10.6% | -3.63 | 101% | 95.6% | -0.125 | 2.87
